pEC50, pIC50, pKi: −log10 of the molar value. In brackets after ≈: the same amount, converted by molar mass.
Experiments:
[1] = Selectivity ratio of EC50 for human alpha3 nAChR to EC50 for rat alpha7 nAChR
[2] = biological target: T1, 5-hydroxytryptamine receptor 3A (Homo sapiens, UniProt P46098); experiment: Antagonist activity at human 5HT3A receptor expressed in HEK293 cells by FLIPR assay
T1 sequence (P46098 whole entry): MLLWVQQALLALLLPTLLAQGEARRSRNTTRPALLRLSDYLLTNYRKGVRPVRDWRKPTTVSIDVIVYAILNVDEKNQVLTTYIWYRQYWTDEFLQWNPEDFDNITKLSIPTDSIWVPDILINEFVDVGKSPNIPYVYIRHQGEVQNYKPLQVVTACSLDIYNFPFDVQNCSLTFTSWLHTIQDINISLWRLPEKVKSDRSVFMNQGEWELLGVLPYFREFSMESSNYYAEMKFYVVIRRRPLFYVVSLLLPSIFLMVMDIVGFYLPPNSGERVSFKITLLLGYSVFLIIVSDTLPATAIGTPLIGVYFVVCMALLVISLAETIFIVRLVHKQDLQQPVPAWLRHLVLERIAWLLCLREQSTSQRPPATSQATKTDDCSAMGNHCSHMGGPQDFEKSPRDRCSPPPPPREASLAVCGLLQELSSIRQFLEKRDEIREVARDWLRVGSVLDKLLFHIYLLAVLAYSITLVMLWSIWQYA

[3] = Solubility in ammonium acetate buffer at pH 7.4 by pseudothermodynamic equilibrium assay; format: physicochemical
[4] = Selectivity ratio of EC50 for human alpha1 nAChR to EC50 for rat alpha7 nAChR
[5] = biological target: Neuronal acetylcholine receptor subunit alpha-7 (Rattus norvegicus, UniProt Q05941); experiment: Agonist activity at rat alpha7 nAChR expressed in rat GH4C1 cells assessed as calcium flux by FLIPR; format: functional, cell-based, GH4-C1
Neuronal acetylcholine receptor subunit alpha-7, sequence (Q05941 whole entry): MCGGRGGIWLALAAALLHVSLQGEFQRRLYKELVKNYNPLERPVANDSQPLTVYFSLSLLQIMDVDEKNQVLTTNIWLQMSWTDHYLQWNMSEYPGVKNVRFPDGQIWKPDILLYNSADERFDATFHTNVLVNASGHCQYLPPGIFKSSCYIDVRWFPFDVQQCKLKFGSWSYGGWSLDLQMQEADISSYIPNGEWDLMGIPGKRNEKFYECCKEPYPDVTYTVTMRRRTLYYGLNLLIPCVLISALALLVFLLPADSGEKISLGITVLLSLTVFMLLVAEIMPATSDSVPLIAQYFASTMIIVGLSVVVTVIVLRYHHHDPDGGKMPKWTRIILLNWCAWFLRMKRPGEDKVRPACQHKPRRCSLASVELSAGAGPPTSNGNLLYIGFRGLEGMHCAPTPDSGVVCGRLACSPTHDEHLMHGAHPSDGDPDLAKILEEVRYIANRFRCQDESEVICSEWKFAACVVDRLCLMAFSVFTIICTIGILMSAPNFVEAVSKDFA
Summary of the method: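 Cells were loaded 40 min at 37 °C with 4 μM Fluo-4-AM in HBSS-HEPES pH 7.4 with probenecid. FLIPR Ca2+ flux was read for ~10 min after compound addition. MAX-MIN was normalized to positive control and fitted to a variable-slope sigmoid. Triplicate points from a single experiment.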

CYP3A4 [6] = biological target: CYP3A4 (Homo sapiens, UniProt P08684); experiment: Inhibition of CYP3A4 at 3 uM by Gentest method; format: ADME
CYP3A4 (Homo sapiens, UniProt P08684), sequence (P08684 whole entry): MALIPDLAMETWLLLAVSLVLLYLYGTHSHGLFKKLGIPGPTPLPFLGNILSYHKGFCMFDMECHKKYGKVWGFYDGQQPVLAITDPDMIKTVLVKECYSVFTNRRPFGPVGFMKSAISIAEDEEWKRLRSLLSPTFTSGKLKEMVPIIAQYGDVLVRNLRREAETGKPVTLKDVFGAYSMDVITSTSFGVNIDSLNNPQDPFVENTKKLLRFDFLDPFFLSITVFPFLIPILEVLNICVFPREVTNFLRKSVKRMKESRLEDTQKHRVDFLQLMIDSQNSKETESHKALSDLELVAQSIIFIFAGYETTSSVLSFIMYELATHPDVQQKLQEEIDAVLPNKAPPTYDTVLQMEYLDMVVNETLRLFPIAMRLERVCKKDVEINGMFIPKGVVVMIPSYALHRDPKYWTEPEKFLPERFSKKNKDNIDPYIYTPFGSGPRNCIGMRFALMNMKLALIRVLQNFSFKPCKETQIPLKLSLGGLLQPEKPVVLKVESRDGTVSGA

CYP2D6 = CYP2D6 (Homo sapiens, UniProt P10635); experiment: Inhibition of CYP2D6 at 3 uM by Gentest method; format: ADME
CYP2D6, sequence (P10635 whole entry): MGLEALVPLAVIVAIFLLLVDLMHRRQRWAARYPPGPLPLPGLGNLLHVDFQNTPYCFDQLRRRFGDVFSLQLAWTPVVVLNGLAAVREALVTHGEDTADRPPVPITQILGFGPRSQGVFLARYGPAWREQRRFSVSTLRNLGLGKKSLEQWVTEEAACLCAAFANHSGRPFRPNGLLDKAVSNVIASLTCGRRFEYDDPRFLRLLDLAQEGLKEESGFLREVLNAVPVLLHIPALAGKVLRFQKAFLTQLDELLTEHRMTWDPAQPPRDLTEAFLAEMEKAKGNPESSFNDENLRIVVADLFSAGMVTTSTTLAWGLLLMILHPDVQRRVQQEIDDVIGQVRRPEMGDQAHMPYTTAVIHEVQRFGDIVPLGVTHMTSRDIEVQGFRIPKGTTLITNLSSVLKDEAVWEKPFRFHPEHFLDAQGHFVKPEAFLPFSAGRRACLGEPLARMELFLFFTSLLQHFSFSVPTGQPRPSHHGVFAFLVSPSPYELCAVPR

[7] = Intrinsic clearance in rat liver microsomes by LC-MS/MS analysis; format: ADME, Microsome
Summary of the method: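 Rat liver microsomes (0.633 mg/mL protein in 0.1 M potassium phosphate pH 7.4 with EDTA) were incubated with test compound and NADPH regenerating agent for 15 min at 37 °C, against a time-0 control, in duplicate. Reactions were quenched with cold acetonitrile, centrifuged, and supernatants analyzed by LC-MS.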

CYP2C9 = CYP2C9 (Homo sapiens, UniProt P11712); experiment: Inhibition of CYP2C9 at 3 uM by Gentest method; format: ADME
CYP2C9, sequence (P11712 whole entry): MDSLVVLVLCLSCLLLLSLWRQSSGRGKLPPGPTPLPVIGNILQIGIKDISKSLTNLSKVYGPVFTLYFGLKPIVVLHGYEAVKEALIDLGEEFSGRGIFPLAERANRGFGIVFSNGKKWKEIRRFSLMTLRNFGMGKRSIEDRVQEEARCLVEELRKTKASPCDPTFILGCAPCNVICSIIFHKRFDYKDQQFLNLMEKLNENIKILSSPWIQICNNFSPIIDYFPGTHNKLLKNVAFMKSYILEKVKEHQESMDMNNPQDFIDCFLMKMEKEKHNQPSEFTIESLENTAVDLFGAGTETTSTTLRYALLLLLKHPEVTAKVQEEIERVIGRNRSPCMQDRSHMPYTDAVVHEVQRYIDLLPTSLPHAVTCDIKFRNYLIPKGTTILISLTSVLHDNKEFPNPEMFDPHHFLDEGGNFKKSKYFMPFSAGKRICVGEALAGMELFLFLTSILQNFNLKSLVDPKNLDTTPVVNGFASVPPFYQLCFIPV

CYP3A4 [8] = experiment: Metabolic stability assessed as compound remaining after 1 hr in presence of human CYP3A4; format: ADME; details: read-out: Stability
[9] = Ratio of drug level from brain to plasma in Han Wistar rat at 2 mg/kg, po; format: ADME, organism-based; set-up: dose 2 mg/kg, route oral; details: read-out: BPR
Summary of the method: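 Male Han Wistar rats received a single 2 mg/kg po dose. Ratio calculated from brain and plasma AUC0-inf.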

[10] = AUC (0 to infinity) in plasma of Han Wistar rat at 2 mg/kg, po; format: ADME, organism-based; set-up: time infinity, dose 2 mg/kg, route oral
[11] = biological target: 5-hydroxytryptamine receptor 4 (Homo sapiens, UniProt Q13639); experiment: Binding affinity to 5HT4 receptor
5-hydroxytryptamine receptor 4, sequence (Q13639 whole entry): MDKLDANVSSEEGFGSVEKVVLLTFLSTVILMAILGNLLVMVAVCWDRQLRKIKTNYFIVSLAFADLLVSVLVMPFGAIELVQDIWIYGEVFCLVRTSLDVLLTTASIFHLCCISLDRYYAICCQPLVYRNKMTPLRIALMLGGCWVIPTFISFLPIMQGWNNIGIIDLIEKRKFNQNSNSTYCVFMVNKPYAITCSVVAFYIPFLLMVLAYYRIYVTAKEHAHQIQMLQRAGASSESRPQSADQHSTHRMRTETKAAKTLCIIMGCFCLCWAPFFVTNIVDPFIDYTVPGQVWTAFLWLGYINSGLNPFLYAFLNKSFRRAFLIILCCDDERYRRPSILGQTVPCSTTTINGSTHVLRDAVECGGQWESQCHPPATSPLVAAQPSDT
Summary of the method: (§1)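 Screened at 10 μM in a panel of about 70 receptor binding sites (Novascreen).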

[12] = biological target: T2, Alpha-2B adrenergic receptor (Homo sapiens, UniProt P18089); experiment: Binding affinity to adrenergic alpha2B receptor
T2 sequence (P18089 whole entry): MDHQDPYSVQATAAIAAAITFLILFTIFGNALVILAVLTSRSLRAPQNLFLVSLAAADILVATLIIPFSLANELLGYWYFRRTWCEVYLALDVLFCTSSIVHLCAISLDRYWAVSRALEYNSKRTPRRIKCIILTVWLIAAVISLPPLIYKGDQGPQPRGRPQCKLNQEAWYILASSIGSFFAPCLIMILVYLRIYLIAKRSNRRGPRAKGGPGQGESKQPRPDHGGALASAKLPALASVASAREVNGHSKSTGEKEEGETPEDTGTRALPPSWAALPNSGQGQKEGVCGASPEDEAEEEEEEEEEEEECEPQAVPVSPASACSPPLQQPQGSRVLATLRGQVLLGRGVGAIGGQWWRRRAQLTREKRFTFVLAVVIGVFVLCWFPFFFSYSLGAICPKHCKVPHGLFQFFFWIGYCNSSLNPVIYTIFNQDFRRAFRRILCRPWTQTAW
Summary of the method: as §1

[13] = biological target: T3, Alpha-2A adrenergic receptor (Homo sapiens, UniProt P08913); experiment: Binding affinity to adrenergic alpha2A receptor
T3 sequence (P08913 whole entry): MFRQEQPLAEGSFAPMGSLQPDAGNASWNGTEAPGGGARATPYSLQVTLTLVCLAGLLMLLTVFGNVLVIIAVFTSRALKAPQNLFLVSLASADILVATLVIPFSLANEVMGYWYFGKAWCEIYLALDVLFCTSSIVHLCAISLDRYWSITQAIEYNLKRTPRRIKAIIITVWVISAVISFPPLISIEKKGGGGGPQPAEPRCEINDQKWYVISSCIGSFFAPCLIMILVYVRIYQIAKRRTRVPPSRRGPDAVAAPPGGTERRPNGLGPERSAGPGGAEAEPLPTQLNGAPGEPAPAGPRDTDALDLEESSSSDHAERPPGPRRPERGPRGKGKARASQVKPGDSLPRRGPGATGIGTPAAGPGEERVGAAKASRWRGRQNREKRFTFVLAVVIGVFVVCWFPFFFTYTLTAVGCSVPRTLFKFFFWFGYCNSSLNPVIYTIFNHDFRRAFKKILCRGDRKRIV
Summary of the method: as §1

[14] = Oral bioavailability in Han Wistar rat assessed as ratio of AUC (0 to infinity) at 10 mg/kg, po normalized to 2 mg/kg, iv; format: ADME, organism-based; details: in vivo
Rattus norvegicus [15] = experiment: Cmax in Long Evans rat at 3 mg/kg, po; format: ADME, organism-based; set-up: dose 3 mg/kg, route oral; details: in vivo
Summary of the method: (§2)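 Male Long Evans rats (6-8 weeks, 250-550 g) given a single 3 mg/kg oral dose as a solution in 2% Tween, 0.5% methocell in water. Plasma sampled over 6 h. Levels measured by LC-MS/MS after acetonitrile protein precipitation with internal standard; detection limit 1 ng/mL.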

[16] = AUC (0 to infinity) in brain of Han Wistar rat at 2 mg/kg, po; format: ADME, organism-based; set-up: time infinity, dose 2 mg/kg, route oral
[17] = biological target: Neuronal acetylcholine receptor; alpha4/beta2 (Homo sapiens, UniProt P17787+P43681); experiment: Agonist activity at alpha4beta2 nAChR; format: functional
Neuronal acetylcholine receptor; alpha4/beta2, sequence (P17787 whole entry): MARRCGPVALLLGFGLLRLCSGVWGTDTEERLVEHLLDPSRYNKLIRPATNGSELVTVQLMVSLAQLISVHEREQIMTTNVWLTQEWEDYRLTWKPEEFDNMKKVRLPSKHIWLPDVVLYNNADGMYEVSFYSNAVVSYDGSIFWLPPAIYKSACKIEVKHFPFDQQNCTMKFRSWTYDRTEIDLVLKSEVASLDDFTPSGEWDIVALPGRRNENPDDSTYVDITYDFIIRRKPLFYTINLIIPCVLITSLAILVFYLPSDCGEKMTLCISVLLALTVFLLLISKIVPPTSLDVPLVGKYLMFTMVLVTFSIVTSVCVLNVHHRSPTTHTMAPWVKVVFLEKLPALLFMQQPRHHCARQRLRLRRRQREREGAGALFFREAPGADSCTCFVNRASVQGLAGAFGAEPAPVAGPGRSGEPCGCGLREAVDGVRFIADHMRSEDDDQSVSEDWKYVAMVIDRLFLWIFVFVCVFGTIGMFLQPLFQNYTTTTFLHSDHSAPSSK
Neuronal acetylcholine receptor; alpha4/beta2, sequence (P43681 whole entry): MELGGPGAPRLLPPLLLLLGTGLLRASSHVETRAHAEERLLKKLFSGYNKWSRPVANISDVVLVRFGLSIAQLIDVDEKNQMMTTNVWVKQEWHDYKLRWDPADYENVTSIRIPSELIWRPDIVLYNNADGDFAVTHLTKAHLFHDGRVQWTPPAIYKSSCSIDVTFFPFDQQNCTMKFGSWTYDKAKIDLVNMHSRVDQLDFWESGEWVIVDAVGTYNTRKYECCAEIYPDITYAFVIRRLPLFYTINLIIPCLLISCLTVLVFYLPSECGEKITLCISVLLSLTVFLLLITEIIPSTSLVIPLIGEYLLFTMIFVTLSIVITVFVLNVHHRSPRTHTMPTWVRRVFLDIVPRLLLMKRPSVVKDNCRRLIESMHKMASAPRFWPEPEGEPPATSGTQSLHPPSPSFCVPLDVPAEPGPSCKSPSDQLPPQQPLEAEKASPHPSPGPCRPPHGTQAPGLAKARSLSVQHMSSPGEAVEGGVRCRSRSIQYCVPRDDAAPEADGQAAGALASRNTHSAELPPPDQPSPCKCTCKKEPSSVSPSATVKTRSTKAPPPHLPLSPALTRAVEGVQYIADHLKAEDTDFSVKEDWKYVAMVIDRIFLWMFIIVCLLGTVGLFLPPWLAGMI

[18] = Half life in Han Wistar rat at 10 mg/kg, po and 2 mg/kg, iv; format: ADME, organism-based; details: in vivo
Rattus norvegicus [19] = experiment: Inhibition of MK-801-induced cognitive function in po dosed Long Evans rat administered 60 mins prior to MK801 challenge measured after 1 hr by novel object recognition test; format: functional; details: read-out: MED
Summary of the method: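 NOR in rats: vehicle or test compound (0.3-30 mg/kg po) 60 min before the sample trial, and MK-801 (0.03 mg/kg ip) 30 min before. Sample trial was 5 min with two identical objects. Choice trial, 1 h later, was 5 min with one familiar and one novel object. N = 10 per group.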

Rattus norvegicus [20] = experiment: Inhibition of MK-801-induced perceptual processing in po dosed Long Evans rat administered 60 mins prior to MK801 challenge measured after 1 hr by prepulse inhibition test; format: functional; details: read-out: MED
Summary of the method: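 Rat prepulse inhibition: test compound (1-30 mg/kg) given po 60 min and MK-801 (0.085 mg/kg) sc 10 min before testing. After 5 min at 64 dB background, 61 trials were run: 120 dB pulse alone or with a 69/74/79 dB prepulse 100 ms earlier. PPI = 100 - (prepulse/pulse startle × 100). Chronic arm: 3 mg/kg po daily for 14 days.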

[21] = AUC (last) in Long Evans rat at 3 mg/kg, po; format: ADME, organism-based; set-up: time 0 - last, dose 3 mg/kg, route oral; details: plasma
Summary of the method: as §2

[22] = Tmax in Long Evans rat at 3 mg/kg, po; format: ADME, organism-based; set-up: dose 3 mg/kg, route oral; details: in vivo
Summary of the method: as §2

Row | Structure (SMILES) | Ratio EC50 [1] | pIC50 [2] | solubility thermodynamic [3] [µM] | Ratio EC50 [4] | pEC50 [5] | inhibition at 3 µM (CYP3A4 [6]) [%] | inhibition at 3 µM (CYP2D6) [%] | inhibition at 3 µM (CYP2C9) [%] | remaining at 1 h (CYP3A4 [8]) [%] | also measured
1 | O=C(NCCCCN1CCCCC1)Nc1ccc(-c2ccccc2)nc1 | 10.1 | < 4.52 | 193 (≈ 68 µg/mL) | > 30 | 6.92 | -21 | 6 | -4 | 100 | microsomal CLint [7]: 18 µL/min/mg
2 | O=C(NCCCCN1CCCCC1)Nc1ccc(-c2ccccn2)cc1 | 5 | < 4.52 | 153 (≈ 53.9 µg/mL) | > 30 | 6.89 | -2 | 15 | 0 | 97 | 
3 | O=C(NCCCCN1CCCCC1)Nc1ccc(-c2cccnc2)cc1 |  |  |  |  | 6.92 |  |  |  |  | 
4 | O=C(NCCCCN1CCCCC1)Nc1ccc(-c2ccc(F)cc2)nc1 |  | < 4.52 | 121 (≈ 44.8 µg/mL) |  |  | 0 | 19 | -17 | 75 | Kp [9]: 0.3; AUC(0-inf) [10]: 768 ng·h/mL; pKi [11]: 5.22; pIC50 [12]: 4.46; pIC50 [13]: 5.12; bioavailability [14]: 100%; Cmax (Rattus norvegicus [15]): 40 ng/mL; AUC(0-inf) [16]: 215 ng·h/mL; pIC50 [17]: < 4.52; half-life [18]: 210 min; minimal effective dose (Rattus norvegicus [19]): 3 mg/kg; minimal effective dose (Rattus norvegicus [20]): 3 mg/kg; AUC(0-t) [21]: 318 ng·h/mL; Tmax [22]: 5.3 h; microsomal CLint [7]: < 5 µL/min/mg
5 | O=C(NCCCCN1CCCCC1)Nc1ccc(-c2ccc(F)cc2)cc1 | 1.7 | 5.24 | 20 (≈ 7.39 µg/mL) | 8 |  | -13 |  | -16 | 100 | 
6 | O=C(NCCCCN1CCCCC1)Nc1ccc(-c2ccc(F)nc2)nc1 | > 30 | < 4.52 | 205 (≈ 76.1 µg/mL) | > 30 | 6.28 | -19 | 8 | -10 | 100 | 
7 | O=C(NCCCCN1CCCCC1)Nc1ccc(-c2ccc(F)nc2)cc1 | 1.2 | < 4.52 | 158 (≈ 58.5 µg/mL) | > 30 | 6.92 | -22 |  | -18 | 100 | 
8 | O=C(CCCCCN1CCCCC1)Nc1ccc(-c2cccnc2)cc1 |  |  |  |  | 6.05 |  |  |  |  | 
9 | COc1ccccc1-c1ccc(NC(=O)NCCCCN2CCCCC2)cn1 | 3.9 | < 4.52 | 174 (≈ 66.6 µg/mL) | > 30 | 6.64 | 8 | 8 | 6 | 88 | 
10 | O=C(NCCCCN1CCOCC1)Nc1ccc(-c2cccnc2)cc1 |  |  |  |  | 6.31 |  |  |  |  | 
11 | COc1ccccc1-c1ccc(NC(=O)NCCCCN2CCCCC2)cc1 | 1.1 | 5.11 | 114 (≈ 43.5 µg/mL) | 7.7 | 6.85 | 5 |  | -2 | 100 | 
12 | O=C(NCCCCN1CCCCC1)Nc1ccc(-c2ccccc2F)nc1 | 5.6 | < 4.52 | 196 (≈ 72.6 µg/mL) | > 30 | 6.82 | -3 |  | -10 | 100 | 
13 | O=C(NCCCCN1CCCCC1)Nc1ccc(-c2ccccc2F)cc1 | 1.2 | 5.24 | 95 (≈ 35.1 µg/mL) | 8.2 | 6.89 | -17 |  | -1 | 88 | 
14 | O=C(NCCCCN1CCCCC1)Nc1ccc(-c2ccccn2)nc1 | 9.88 | < 4.52 | 171 (≈ 60.4 µg/mL) | > 30 | 6.41 | 0 | 22 | -3 | 100 | 
15 | O=C(CCCCN1CCCCC1)Nc1ccc(-c2cccnc2)cc1 |  |  |  |  | 6.46 |  |  |  |  | 
16 | O=C(NCCCCN1CCCCC1)Nc1ccc(-c2ccccc2)cc1 | 2.8 | 5.10 | 108 (≈ 38 µg/mL) | > 30 | 6.59 |  |  | 2 | 100 | 

— ChEMBL document CHEMBL1155527 (J Med Chem, 2010)
